Source: ChEMBL document CHEMBL1149351, “4-Amino-2-alkyl-butyramides as small molecule CCR2 antagonists with favorable pharmacokinetic properties” (Bioorg Med Chem Lett, 2006)
pIC50: −log10 of the molar value.

What was measured:
[1] = biological target: T1, C-C chemokine receptor type 2 (Homo sapiens, UniProt P41597); test: Displacement of [125I]MCP-1 from human CCR2b expressed in human monocyte cells; type: cell-based
Procedure, shortened: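 Human monocytes (5 × 10⁴) incubated with ¹²⁵I-hMCP-1 (20–50 pM; 2200 Ci/mmol) plus varying unlabeled competitor, 60 min at room temperature, in 50 mM HEPES, 5 mM MgCl₂, 1 mM CaCl₂, pH 7.4. Stopped by filtration on PEI-presoaked GF/B filters, washed with 25 mM HEPES pH 7.5/500 mM NaCl, then scintillation counted. Means of at least two separate experiments.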
Target sequence in this assay (P41597 whole entry): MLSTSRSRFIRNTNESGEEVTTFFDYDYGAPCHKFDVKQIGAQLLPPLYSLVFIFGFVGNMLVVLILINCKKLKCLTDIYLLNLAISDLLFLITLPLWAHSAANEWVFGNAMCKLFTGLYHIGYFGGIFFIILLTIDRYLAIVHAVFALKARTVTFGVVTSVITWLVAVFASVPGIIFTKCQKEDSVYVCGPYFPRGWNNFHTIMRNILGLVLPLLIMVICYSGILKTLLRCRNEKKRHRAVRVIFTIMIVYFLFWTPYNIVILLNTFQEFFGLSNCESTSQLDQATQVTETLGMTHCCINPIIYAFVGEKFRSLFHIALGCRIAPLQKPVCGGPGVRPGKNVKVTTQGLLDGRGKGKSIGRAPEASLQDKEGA

[2] = biological target: T1, C-C chemokine receptor type 2; test: Displacement of [125I]MCP-1 from human CCR2b expressed in CHO cells; type: cell-based
Target sequence in this assay (P41597 whole entry): as above

[3] = biological target: T1, C-C chemokine receptor type 2; test: Inhibition of [125I]MCP-1 binding to human CCR2b expressed in CHO cells at 1 uM; type: cell-based
Target sequence in this assay (P41597 whole entry, looked up): as the sequence (P41597 whole entry) above

[4] = biological target: T1, C-C chemokine receptor type 2; test: Activity at CCR2b by calcium flux based FLIPR assay in CHO cells; type: functional, cell-based
Target sequence in this assay (P41597 whole entry): as above

[5] = biological target: T1, C-C chemokine receptor type 2; test: Inhibition of [125I]MCP-1 binding to human CCR2b expressed in human monocyte cells at 1 uM; type: cell-based
Procedure, shortened: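 Competition binding on human monocytes (5 × 10⁴ cells) with ¹²⁵I-hMCP-1 (20–50 pM) in 50 mM HEPES, 5 mM MgCl₂, 1 mM CaCl₂, pH 7.4, for 60 min at room temperature. Stopped by filtration through filters presoaked in 0.1% polyethyleneimine, washed with 25 mM HEPES pH 7.5 plus 500 mM NaCl. Bound label read by scintillation counting. Mean of at least two separate experiments.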
Target sequence in this assay (P41597 whole entry, looked up): as the sequence (P41597 whole entry) above

[6] = Volume of distribution in Sprague-Dawley rat at 1 mg/kg, iv; type: ADME, organism-based; parameters: dose 1 mg/kg, route intravenous; settings: in vivo, read-out: Vdss
[7] = Clearance in Sprague-Dawley rat at 1 mg/kg, iv; type: ADME, organism-based; parameters: dose 1 mg/kg, route intravenous; settings: in vivo
Rattus norvegicus [8] = test: AUC in Sprague-Dawley rat at 3 mg/kg, po; type: ADME, organism-based, Plasma; parameters: dose 3 mg/kg, route oral; settings: in vivo
[9] = biological target: C-C chemokine receptor type 8 (Homo sapiens) (UniProt P51685); test: Inhibition of CCR8 at 1 uM
Rattus norvegicus [10] = test: Tmax in Sprague-Dawley rat at 3 mg/kg, po; type: ADME, organism-based; parameters: dose 3 mg/kg, route oral; settings: in vivo
[11] = biological target: T2, C-C chemokine receptor type 3 (Homo sapiens) (UniProt P51677); test: Inhibition of human CCR3 at 4 uM
T2 sequence (whole entry): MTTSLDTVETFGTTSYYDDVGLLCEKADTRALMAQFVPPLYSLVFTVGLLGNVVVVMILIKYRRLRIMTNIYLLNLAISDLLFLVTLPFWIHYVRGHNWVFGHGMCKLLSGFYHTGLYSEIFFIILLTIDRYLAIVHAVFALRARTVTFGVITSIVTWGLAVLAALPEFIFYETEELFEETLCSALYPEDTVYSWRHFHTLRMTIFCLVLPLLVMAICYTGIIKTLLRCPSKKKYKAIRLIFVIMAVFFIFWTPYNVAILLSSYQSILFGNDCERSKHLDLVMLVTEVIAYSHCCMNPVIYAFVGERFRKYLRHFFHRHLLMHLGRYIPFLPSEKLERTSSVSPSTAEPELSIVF

Rattus norvegicus [12] = test: AUC in Sprague-Dawley rat at 1 mg/kg, iv; type: ADME, organism-based, Plasma; parameters: dose 1 mg/kg, route intravenous; settings: in vivo
[13] = biological target: C-X-C chemokine receptor type 4 (Homo sapiens) (UniProt P61073); test: Inhibition of human CXCR4 at 1 uM
[14] = biological target: T3, C-C chemokine receptor type 1 (Homo sapiens) (UniProt P32246); test: Inhibition of human CCR1 at 1 uM
T3 sequence (whole entry): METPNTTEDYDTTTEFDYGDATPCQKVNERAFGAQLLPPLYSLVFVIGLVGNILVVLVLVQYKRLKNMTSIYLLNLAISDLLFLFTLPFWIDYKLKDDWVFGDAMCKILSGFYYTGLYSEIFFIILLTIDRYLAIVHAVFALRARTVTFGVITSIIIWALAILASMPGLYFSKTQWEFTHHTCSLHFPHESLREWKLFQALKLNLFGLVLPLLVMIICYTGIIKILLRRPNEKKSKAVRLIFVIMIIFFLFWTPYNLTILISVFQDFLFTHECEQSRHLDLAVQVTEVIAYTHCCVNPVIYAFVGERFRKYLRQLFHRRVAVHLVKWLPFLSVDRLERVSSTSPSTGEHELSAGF

Rattus norvegicus [15] = test: Oral bioavailability in Sprague-Dawley rat at 3 mg/kg, po; type: ADME, organism-based; settings: in vivo
[16] = Half life in Sprague-Dawley rat at 1 mg/kg, iv; type: ADME, organism-based; parameters: dose 1 mg/kg, route intravenous; settings: in vivo
[17] = Cmax in Sprague-Dawley rat at 3 mg/kg, po; type: ADME, organism-based; parameters: dose 3 mg/kg, route oral; settings: in vivo
[18] = biological target: C-C chemokine receptor type 5 (Homo sapiens) (UniProt P51681); test: Inhibition of CCR5 at 1 uM
Chain of C-C chemokine receptor type 5 (Homo sapiens) (P51681 whole entry, looked up): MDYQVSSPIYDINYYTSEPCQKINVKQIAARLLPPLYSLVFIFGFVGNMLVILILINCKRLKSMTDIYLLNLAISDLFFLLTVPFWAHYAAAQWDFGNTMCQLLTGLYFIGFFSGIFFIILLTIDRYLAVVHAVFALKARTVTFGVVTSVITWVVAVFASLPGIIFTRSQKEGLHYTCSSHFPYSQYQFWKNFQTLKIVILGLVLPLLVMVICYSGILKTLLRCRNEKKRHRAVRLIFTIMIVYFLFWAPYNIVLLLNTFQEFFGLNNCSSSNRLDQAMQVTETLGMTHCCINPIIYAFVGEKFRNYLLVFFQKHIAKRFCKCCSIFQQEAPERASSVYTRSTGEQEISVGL

Chain of C-C chemokine receptor type 8 (Homo sapiens) (P51685 whole entry): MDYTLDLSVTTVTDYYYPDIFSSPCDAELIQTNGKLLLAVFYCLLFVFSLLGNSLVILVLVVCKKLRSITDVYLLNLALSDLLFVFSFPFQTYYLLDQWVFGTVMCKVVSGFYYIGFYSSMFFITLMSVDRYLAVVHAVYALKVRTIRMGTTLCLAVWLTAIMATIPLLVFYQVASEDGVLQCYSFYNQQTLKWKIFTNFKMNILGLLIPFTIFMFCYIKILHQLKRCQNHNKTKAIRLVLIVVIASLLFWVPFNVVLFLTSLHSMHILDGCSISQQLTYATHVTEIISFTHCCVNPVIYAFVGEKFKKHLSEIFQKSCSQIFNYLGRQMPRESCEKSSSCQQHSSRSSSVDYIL
Chain of C-X-C chemokine receptor type 4 (Homo sapiens) (P61073 whole entry): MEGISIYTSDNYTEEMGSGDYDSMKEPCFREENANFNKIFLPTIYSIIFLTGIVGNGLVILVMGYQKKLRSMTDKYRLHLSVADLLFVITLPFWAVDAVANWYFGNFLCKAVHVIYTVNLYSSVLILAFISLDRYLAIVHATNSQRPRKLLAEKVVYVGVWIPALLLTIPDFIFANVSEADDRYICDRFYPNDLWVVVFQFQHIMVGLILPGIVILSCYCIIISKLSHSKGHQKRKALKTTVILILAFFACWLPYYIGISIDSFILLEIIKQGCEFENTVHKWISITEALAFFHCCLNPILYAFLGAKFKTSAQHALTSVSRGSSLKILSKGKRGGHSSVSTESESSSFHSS

| Structure (SMILES) | pIC50 [1] | pIC50 [2] | other results |
| --- | --- | --- | --- |
| CC(O)C(CCN1CC[C@@]2(C=Cc3ccccc32)[C@@H](C)C1)C(=O)NCc1cc(C(F)(F)F)cc(C(F)(F)F)c1 (stereo partly drawn) | 7.32 | – | – |
| CC[C@H]1CN(CC[C@H](C(=O)NCc2cc(C(F)(F)F)cc(C(F)(F)F)c2)c2ccc(F)cc2)CC[C@@]12C=Cc1ccccc12 | – | 6.36 | – |
| COC(=O)C[C@@H](CCN1CCC(c2ccccc2)CC1)C(=O)NCc1cc(C(F)(F)F)cc(C(F)(F)F)c1 | – | – | inhibition [3]: 38% |
| CC(=O)N1CCCC(C(CCN2CCC3(C=Cc4ccccc43)CC2)C(=O)NCc2cc(C(F)(F)F)cc(C(F)(F)F)c2)C1 (stereo not drawn) | 7.10 | 6.18 | – |
| C[C@H]1CN(CC[C@H](C(=O)NCc2cc(C(F)(F)F)cc(C(F)(F)F)c2)c2ccc(F)cc2)CC[C@@]12C=Cc1ccccc12 | – | 7.17 | – |
| O=C(NCc1cc(C(F)(F)F)cc(C(F)(F)F)c1)[C@@H](CCN1CCC2(C=Cc3ccccc32)CC1)C1CC1 | 7.82 | 7.01 | – |
| C[C@H]1CN(CC[C@H](C(=O)NCc2cc(C(F)(F)F)cc(C(F)(F)F)c2)C2CCC2)CC[C@@]12C=Cc1ccccc12 | 7.92 | 7.55 | pIC50 [4]: 7.96 |
| O=C1NCC(C(=O)NC(CCN2CCC3(C=Cc4ccccc43)CC2)C(=O)NCc2cc(C(F)(F)F)cc(C(F)(F)F)c2)N1 (stereo not drawn) | – | 6.28 | – |
| O=C(CCCN1CCC2(C=Cc3ccccc32)CC1)NCc1cc(C(F)(F)F)cc(C(F)(F)F)c1 | – | 6.24 | inhibition [5]: 80% |
| O=C(NCc1cc(C(F)(F)F)cc(C(F)(F)F)c1)C(CCN1CCC2(C=Cc3ccccc32)CC1)C1CC1 (stereo not drawn) | 7.42 | 7.16 | – |
| C[C@@H](CCN1CCC2(C=Cc3ccccc32)CC1)C(=O)NCc1cc(C(F)(F)F)cc(C(F)(F)F)c1 | 7.07 | 6.22 | – |
| NC(CCN1CCC2(C=Cc3ccccc32)CC1)C(=O)NCc1cc(C(F)(F)F)cc(C(F)(F)F)c1 (stereo not drawn) | – | – | inhibition [3]: 33% |
| O=C(NCc1cc(C(F)(F)F)cc(C(F)(F)F)c1)C(CCN1CCC2(C=Cc3ccccc32)CC1)NS(=O)(=O)c1cccs1 (stereo not drawn) | – | – | inhibition [3]: 20% |
| C[C@H](CCN1CCC2(C=Cc3ccccc32)CC1)C(=O)NCc1cc(C(F)(F)F)cc(C(F)(F)F)c1 | 7.43 | 6.64 | – |
| CC(C)[C@@H](CCN1CCC2(C=Cc3ccccc32)CC1)C(=O)NCc1cc(C(F)(F)F)cc(C(F)(F)F)c1 | 7.14 | 6.46 | – |
| O=C(NCc1cc(C(F)(F)F)cc(C(F)(F)F)c1)C(CCN1CCC2(C=Cc3ccccc32)CC1)C1CCCCC1 (stereo not drawn) | 7.14 | 6.80 | – |
| C[C@H]1CN(CC[C@H](C(=O)NCc2cc(C(F)(F)F)cc(C(F)(F)F)c2)C2CC2)CC[C@@]12C=Cc1ccccc12 | 8.40 | 7.85 | Vd [6]: 2.19 L/kg; clearance [7]: 7.36 mL/min/kg; AUC (Rattus norvegicus [8]): 4.08 µM·h; inhibition [9]: 9%; Tmax (Rattus norvegicus [10]): 4.67 µM; inhibition [11]: 3%; AUC (Rattus norvegicus [12]): 4.17 µM·h; pIC50 [4]: 8.40; inhibition [13]: 8%; inhibition [14]: -5%; F (Rattus norvegicus [15]): 98%; half-life [16]: 4.11 h; Cmax [17]: 1580 nM; inhibition [18]: 38% |
| O=C(NCc1cc(C(F)(F)F)cc(C(F)(F)F)c1)[C@@H](CCN1CCC(c2ccc(F)cc2)CC1)C1CC1 | 7.14 | 6.55 | – |

| Structure (SMILES) | pIC50 [1] | pIC50 [2] | other results |
| --- | --- | --- | --- |
| CS(=O)(=O)NC(CCN1CCC2(C=Cc3ccccc32)CC1)C(=O)NCc1cc(C(F)(F)F)cc(C(F)(F)F)c1 (stereo not drawn) | – | 6.61 | – |
| COC(=O)C[C@H](CCN1CCC(c2ccccc2)CC1)C(=O)NCc1cc(C(F)(F)F)cc(C(F)(F)F)c1 | – | – | inhibition [3]: 42% |
| C=CC[C@H](CCN1CCC2(C=Cc3ccccc32)CC1)C(=O)NCc1cc(C(F)(F)F)cc(C(F)(F)F)c1 | 7.43 | 6.71 | – |
| O=C(NCc1cc(C(F)(F)F)cc(C(F)(F)F)c1)C(CCN1CCC2(C=Cc3ccccc32)CC1)NS(=O)(=O)c1ccccc1 (stereo not drawn) | – | – | inhibition [3]: 7% |
| CS(=O)(=O)N1CCCC(C(CCN2CCC3(C=Cc4ccccc43)CC2)C(=O)NCc2cc(C(F)(F)F)cc(C(F)(F)F)c2)C1 (stereo not drawn) | – | 6.11 | inhibition [5]: 70% |
| CC(O)C(CCN1CCC(c2ccc(F)cc2)CC1)C(=O)NCc1cc(C(F)(F)F)cc(C(F)(F)F)c1 (stereo not drawn) | 6.34 | – | – |
| CC(C)[C@H](CCN1CCC2(C=Cc3ccccc32)CC1)C(=O)NCc1cc(C(F)(F)F)cc(C(F)(F)F)c1 | 7.33 | 6.69 | – |
| CCC[C@H](CCN1CCC(c2ccccc2)CC1)C(=O)NCc1cc(C(F)(F)F)cc(C(F)(F)F)c1 | 7.38 | 6.90 | – |
| C[C@H]1CN(CC[C@@H](C(=O)NCc2cc(C(F)(F)F)cc(C(F)(F)F)c2)C2CC2)CC[C@@]12C=Cc1ccccc12 | 7.89 | 7.10 | – |
| COC(=O)NC(CCN1CCC2(C=Cc3ccccc32)CC1)C(=O)NCc1cc(C(F)(F)F)cc(C(F)(F)F)c1 (stereo not drawn) | – | 6.09 | – |
| CC(=O)Nc1ncc(S(=O)(=O)NC(CCN2CCC3(C=Cc4ccccc43)CC2)C(=O)NCc2cc(C(F)(F)F)cc(C(F)(F)F)c2)s1 (stereo not drawn) | – | – | inhibition [3]: 45% |
| C[C@H]1CN(CCCC(=O)NCc2cc(C(F)(F)F)cc(C(F)(F)F)c2)CC[C@@]12C=Cc1ccccc12 | 7.03 | 6.76 | – |
| O=CNC(CCN1CCC2(C=Cc3ccccc32)CC1)C(=O)NCc1cc(C(F)(F)F)cc(C(F)(F)F)c1 (stereo not drawn) | – | – | inhibition [3]: 25% |
| C=CC[C@H](CCN1CCC(c2ccccc2)CC1)C(=O)NCc1cc(C(F)(F)F)cc(C(F)(F)F)c1 | 6.67 | 6.19 | – |
| O=C(NCc1cc(C(F)(F)F)cc(C(F)(F)F)c1)[C@@H](CCN1CCC(c2ccccc2)CC1)C1CC1 | 6.89 | 6.55 | – |
| C[C@H]1CN(CC[C@H](CC2CC2)C(=O)NCc2cc(C(F)(F)F)cc(C(F)(F)F)c2)CC[C@@]12C=Cc1ccccc12 | 8.05 | 7.60 | pIC50 [4]: 8.52 |
| O=C(NCc1cc(C(F)(F)F)cc(C(F)(F)F)c1)C(CCN1CCC2(C=Cc3ccccc32)CC1)Cc1ccccc1 (stereo not drawn) | 6.63 | 6.53 | – |
| O=C(NCc1cc(C(F)(F)F)cc(C(F)(F)F)c1)C(CCN1CCC2(C=Cc3ccccc32)CC1)NS(=O)(=O)C(F)(F)F (stereo not drawn) | – | 6.90 | – |
